The results in this text go back to ChEMBL document CHEMBL4049388, “Facile and efficient access to Androsten-17-(1',3',4')-pyrazoles and Androst-17β-(1',3',4')-pyrazoles via Vilsmeier reagents, and their antiproliferative activity evaluation in vitro” (Eur J Med Chem, 2017).

The subject of data set [1] is HeLa. Briefly: Cytotoxicity against human HeLa cells assessed as growth inhibition at 10 uM after 72 hrs by SRB assay relative to control. The class given is functional. To be noted: read-out: GI. The method, boiled down:
(§1)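 SRB single-dose screen at 10 μM on 293T, A549, Hela and MCF-7 cells. Results reported as percent inhibitory ratio (mean ± SD).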

The subject of data set [2] is MCF7. Nature of the data set: Cytotoxicity against human MCF7 cells assessed as growth inhibition at 10 uM after 72 hrs by SRB assay relative to control. The class given is functional. Particulars: MCF7, 72 h, read-out: GI. The method, boiled down: as §1
On the technique in general: Sulforhodamine B stains cellular protein and so reports cell mass.

Data set [3] concerns A549. Nature of the data set: Cytotoxicity against human A549 cells assessed as growth inhibition at 10 uM after 72 hrs by SRB assay relative to control. The class given is functional. Particulars: A549, 72 h, read-out: GI. The method, boiled down: as §1
A short description of data set [4]: Cytotoxicity against human 293T cells assessed as growth inhibition at 10 uM after 72 hrs by SRB assay relative to control. The class given is cell-based. Particulars: HEK-293T cells, read-out: GI. The method, boiled down: as §1
Data set [5] deals with MCF7. Nature of the data set: Cytotoxicity against human MCF7 cells after 72 hrs by SRB assay. The class given is functional, cell-based. To be noted: MCF7, 72 h. The method, boiled down: (§2)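 SRB assay on 293T, A549, Hela and MCF-7 cells, with cisplatin as reference control. IC50 calculated for each compound from triplicate assays.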
In data set [6] the test system is HeLa. Nature of the data set: Cytotoxicity against human HeLa cells after 72 hrs by SRB assay. The class given is functional, cell-based. The method, boiled down: as §2
The subject of data set [7] is A549. Briefly: Cytotoxicity against human A549 cells after 72 hrs by SRB assay. The class given is functional, cell-based. To be noted: A549, 72 h. The method, boiled down:
as §2

Another data set has as its system HEK-293T. Briefly: Cytotoxicity against human 293T cells after 72 hrs by SRB assay. The class given is cell-based. The method, boiled down:
as §2

As to `C[C@]12CC[C@H](O)C[C@@H]1CC[C@@H]1[C@@H]2CC[C@]2(C)[C@@H](c3nn(-c4ccccc4)cc3CO)CC[C@@H]12`, the results for the inhibition of growth at 10 µM in the data set on HeLa [1], in the data set on MCF7 [2] and in the data set on A549 [3] were less than 10%, 27.8% and less than 10%, respectively. Further, in data set [4], the inhibition at 72 h, 10 µM is 18.5%.

The IC50 is the concentration that inhibits the measured activity by half. The low end stands for greater potency in that assay, the high end for weaker potency in that assay. For `CCCCNCc1cn(-c2ccccc2)nc1C1=CC[C@H]2[C@@H]3CC=C4C[C@@H](O)CC[C@]4(C)[C@H]3CC[C@]12C`, the inhibition of growth at 10 µM in the data set on HeLa [1] is 92.6%; in the data set on MCF7 [2] it was 93.7%; in the data set with A549 [3] it was 92.9%. Also, the half-maximal inhibitory concentration (IC50) in the data set on MCF7 [5] amounted to 3.18 µM; in the data set on HeLa [6], 3.37 µM; in the data set on A549 [7] it was 1.93 µM; in the data set with HEK-293T, 2.63 µM. Besides, the inhibition at 72 h, 10 µM in data set [4] is 95.1%.

Turning to `CCCNCc1cn(-c2ccccc2)nc1[C@H]1CC[C@H]2[C@@H]3CCC4C[C@@H](O)CC[C@]4(C)[C@H]3CC[C@]12C` (stereo partly drawn), the values for the inhibition of growth at 10 µM in the data set on HeLa [1], in the data set on MCF7 [2] and in the data set on A549 [3] were 90.3%, 88.6% and 91.5%, respectively. Besides, the IC50 in the data set with MCF7 [5] amounted to 4.84 µM; in the data set on HeLa [6], 1.98 µM; in the data set on A549 [7], 6.02 µM; with HEK-293T, 0.62 µM. The inhibition at 72 h, 10 µM in data set [4] worked out at 91.9%.

Regarding `CC(C)NCc1cn(-c2ccccc2)nc1C1=CC[C@H]2[C@@H]3CC=C4C[C@@H](O)CC[C@]4(C)[C@H]3CC[C@]12C`, the inhibition of growth at 10 µM in the data set on HeLa [1] is 92.4%; in the data set with MCF7 [2] it was 92.1%; in the data set with A549 [3], 93.3%. Moreover, the IC50 in the data set with MCF7 [5] turned out to be 6.36 µM; with HeLa [6] it was 3.49 µM; in the data set on A549 [7], 2.87 µM; in the data set with HEK-293T it was 7.51 µM. For the same compound, in data set [4], the inhibition at 72 h, 10 µM amounted to 94.7%.

Turning to `CNCc1cn(-c2ccccc2)nc1C1=CC[C@H]2[C@@H]3CC=C4C[C@@H](O)CC[C@]4(C)[C@H]3CC[C@]12C`, the inhibition of growth at 10 µM with HeLa [1] was 90.5%; with MCF7 [2], 81.1%; in the data set on A549 [3], 82.1%. The IC50 in the data set with MCF7 [5] came to 6.91 µM; in the data set on HeLa [6], 3.86 µM; in the data set with A549 [7] it was 3.68 µM; with HEK-293T it was 2.11 µM. Besides, the inhibition at 72 h, 10 µM in data set [4] was 91.6%.

For the compound `CCNCc1cn(-c2ccccc2)nc1[C@H]1CC[C@H]2[C@@H]3CCC4C[C@@H](O)CC[C@]4(C)[C@H]3CC[C@]12C` (stereo partly drawn), the inhibition of growth at 10 µM was found to be 88.4% with HeLa [1], 88.9% in the data set with MCF7 [2] and 92.4% in the data set on A549 [3]. Besides, the half-inhibitory concentration (IC50) was 3.92 µM in the data set on MCF7 [5], 3.28 µM in the data set on HeLa [6], 6.35 µM in the data set on A549 [7] and 5.29 µM in the data set on HEK-293T. Besides, the inhibition at 72 h, 10 µM in data set [4] came to 91.2%.

Turning to `CCCCNCc1cn(-c2ccccc2)nc1[C@H]1CC[C@H]2[C@@H]3CCC4C[C@@H](O)CC[C@]4(C)[C@H]3CC[C@]12C` (stereo partly drawn), the inhibition of growth at 10 µM in the data set with HeLa [1] is 29.3%; in the data set with MCF7 [2], 21.9%; in the data set on A549 [3], less than 10%. Also, the inhibition at 72 h, 10 µM in data set [4] was less than 10%.

For `C[C@]12CC[C@H]3[C@@H](CCC4C[C@@H](O)CC[C@@]43C)[C@@H]1CC[C@@H]2c1nn(-c2ccccc2)cc1CNc1ccccc1` (stereo partly drawn), the values for the inhibition of growth at 10 µM in the data set on HeLa [1], with MCF7 [2] and with A549 [3] were less than 10%, 16.9% and less than 10%, respectively. Further, in data set [4], the inhibition at 72 h, 10 µM came out at 12.5%.

In the case of `C[C@]12CC[C@H]3[C@@H](CCC4C[C@@H](O)CC[C@@]43C)[C@@H]1CC[C@@H]2c1nn(-c2ccccc2)cc1CNCc1ccccc1` (stereo partly drawn), the inhibition of growth at 10 µM amounted to 48.3% in the data set on HeLa [1], 44.4% with MCF7 [2] and 56.5% in the data set with A549 [3]. Moreover, the inhibition at 72 h, 10 µM in data set [4] is 60.8%.

As to `C[C@]12CC[C@H](O)CC1=CC[C@@H]1[C@@H]2CC[C@]2(C)C(c3nn(-c4ccccc4)cc3CNCc3ccccc3)=CC[C@@H]12`, the inhibition of growth at 10 µM with HeLa [1] is less than 10%; in the data set with MCF7 [2], 25.4%; with A549 [3], less than 10%. The inhibition at 72 h, 10 µM in data set [4] was determined as 50.7%.

As for `CNCc1cn(-c2ccccc2)nc1[C@H]1CC[C@H]2[C@@H]3CCC4C[C@@H](O)CC[C@]4(C)[C@H]3CC[C@]12C` (stereo partly drawn), the inhibition of growth at 10 µM is 41.3% with HeLa [1], 45.9% in the data set with MCF7 [2] and less than 10% in the data set with A549 [3]. Besides, the inhibition at 72 h, 10 µM in data set [4] was determined as 79.2%.

`CC(C)NCc1cn(-c2ccccc2)nc1[C@H]1CC[C@H]2[C@@H]3CCC4C[C@@H](O)CC[C@]4(C)[C@H]3CC[C@]12C` (stereo partly drawn): the inhibition of growth at 10 µM in the data set on HeLa [1] came out at 74.1%; in the data set on MCF7 [2], 70.8%; in the data set on A549 [3] it was 30.6%. Besides, the IC50 in the data set on MCF7 [5] came to 7.45 µM; in the data set on HeLa [6], 1.98 µM; with HEK-293T, 1.03 µM. Also, the inhibition at 72 h, 10 µM in data set [4] turned out to be 87.4%.

Take `COc1ccccc1NCc1cn(-c2ccccc2)nc1C1=CC[C@H]2[C@@H]3CC=C4C[C@@H](O)CC[C@]4(C)[C@H]3CC[C@]12C`: the inhibition of growth at 10 µM in the data set on HeLa [1] is less than 10%; with MCF7 [2] it was 18.1%; with A549 [3], less than 10%. Also, in data set [4], the inhibition at 72 h, 10 µM was less than 10%.

With `CCCNCc1cn(-c2ccccc2)nc1C1=CC[C@H]2[C@@H]3CC=C4C[C@@H](O)CC[C@]4(C)[C@H]3CC[C@]12C`, the inhibition of growth at 10 µM in the data set with HeLa [1] was found to be 93.5%; in the data set with MCF7 [2] it was 90.7%; with A549 [3], 91.2%. The IC50 came to 4.29 µM with MCF7 [5], 3.61 µM in the data set with HeLa [6], 1.57 µM in the data set with A549 [7] and 7.25 µM in the data set on HEK-293T. Also, the inhibition at 72 h, 10 µM in data set [4] was determined as 93.7%.
